From ChEMBL document CHEMBL4706606, “Re-evaluating pretomanid analogues for Chagas disease: Hit-to-lead studies reveal both in vitro and in vivo trypanocidal efficacy” (Eur J Med Chem, 2020)
Converted amounts (≈) assume the structure as drawn. The source made the active and inactive calls. No cut-off for these calls is given here.

Experiments:
[1] = tested on: Trypanosoma cruzi; experiment: Antitrypanosomal activity against Trypanosoma cruzi Tulahuen strain C2C4 amastigotes infected in rat L6 cells assessed as inhibition of parasite growth incubated for 96 hrs by chlorophenol red-fl-D-galactopyranoside based colorimetric analysis; assay type: functional, organism-based; details: for IC50: Tulahuen strain C2C4, L6, 96 h; for IC90: Tulahuen strain C2C4, L6, time 96 hrs
In short: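 Tulahuen strain TcVI T. cruzi expressing β-galactosidase, grown in L6 rat skeletal myoblast host cells. IC50/IC90 growth inhibition. Each value is the mean of ≥2 independent determinations using fresh sample stock.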

[2] = Inhibition of Trypanosoma cruzi Tulahuen C4 strain CYP51 expressed in Escherichia coli by fluorescence based assay
[3] = tested on: L6; experiment: Cytotoxicity against rat L6 cells assessed as reduction in cell viability incubated for 72 hrs by alamar blue assay; assay type: ADME, cell-based; details: L6, 72 h
[4] = Selectivity index, ratio of IC50 for cytotoxicity against rat L6 cells to IC50 for antitrypanosomal activity against Trypanosoma cruzi Tulahuen strain C2C4 amastigotes infected in rat L6 cells
[5] = Half life in human liver microsomes incubated for 60 mins
[6] = tested on: Trypanosoma cruzi; experiment: Antitrypanosomal activity against Trypanosoma cruzi Y strain amastigotes infected in U2OS cells assessed as inhibition of parasite growth at 0.37 ug/ml by image-based assay relative to control
[7] = Kinetic solubility of compound in water sonicated for 15 mins by HPLC analysis
[8] = Cytotoxicity against rat 3T3 cells assessed as reduction in cell viability incubated for 72 hrs by alamar blue assay; assay type: ADME, cell-based; details: NIH3T3, 72 h
[9] = Selectivity index, ratio of IC50 for cytotoxicity against rat 3T3 cells to IC50 for antitrypanosomal activity against Trypanosoma cruzi Tulahuen strain C2C4 amastigotes infected in rat 3T3 cells; details: 3T3 cells
[10] = tested on: Trypanosoma cruzi; experiment: Antitrypanosomal activity against Trypanosoma cruzi Tulahuen strain C2C4 amastigotes infected in […] cells assessed as reduction in parasite growth incubated for 48 hrs by chlorophenol red-fl-D-galactopyranoside based colorimetric analysis; assay type: functional, organism-based; details: for IC50: Tulahuen strain C2C4, NIH3T3, 48 h; for IC90: Tulahuen strain C2C4, NIH3T3, time 48 hrs
[11] = tested on: Trypanosoma cruzi; experiment: Antitrypanosomal activity against Trypanosoma cruzi Tulahuen strain C2C4 amastigotes infected in […] cells assessed as reduction in parasite growth incubated for 48 hrs by chlorophenol red-fl-D-galactopyranoside based colorimetric analysis relative to control; assay type: functional
[12] = target: Cytochrome P450 3A4 (Homo sapiens, UniProt P08684); experiment: Inhibition of CYP3A4 in human liver microsome using testosterone as substrate
[13] = Plasma concentration in Swiss mouse at 50 mg/kg, po measured upto 24 hrs by LC-MS/MS analysis
[14] = tested on: Trypanosoma cruzi; experiment: Antitrypanosomal activity against Trypanosoma cruzi amastigotes assessed as inhibition of parasite growth at 10 ug/ml relative to control
[15] = tested on: Trypanosoma cruzi; experiment: Antitrypanosomal activity against bloodstream trypomastigotes form of Trypanosoma cruzi CL Brener infected in BALB/c mouse assessed as reduction of parasite in mouth/nasal region at 50 mg/kg, po qd administered for 5 days starting from day 114 post infection followed by cyclophosphamide induced …; assay type: functional, organism-based; details: time 5.0 day
[16] = tested on: Trypanosoma cruzi; experiment: Antitrypanosomal activity against bloodstream trypomastigotes form of Trypanosoma cruzi CL Brener infected in BALB/c mouse assessed as reduction in parasitemia at 50 mg/kg, po administered 5 days after 114 days post infection followed by cyclophosphamide induced immunosuppression on day 143 post infection and measured for 149 days by bioluminescence analysis; assay type: functional, organism-based; details: time 5.0 day
In short: (§1)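 Female BALB/c mice, 8 weeks old, ~18 g, 5 per group. Infected i.p. with 10^3 bloodstream trypomastigotes of bioluminescent CL Brener (pTRIX2-RE9h). From day 114 p.i., oral dosing once daily for 5 days: reference drugs at 100 mg/kg in HPMC-SV with 5% DMSO, PEG400 vehicle at 50 mg/kg. Cyclophosphamide 200 mg/kg i.p. on days 135, 139 and 143. Final imaging day 149. Ex vivo organ bioluminescence days 149-151.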

[17] = tested on: Trypanosoma cruzi; experiment: Antitrypanosomal activity against bloodstream trypomastigotes form of Trypanosoma cruzi CL Brener infected in BALB/c mouse assessed as reduction in parasite in caecum at 50 mg/kg, po qd administered for 5 days starting from day 114 post infection followed by cyclophosphamide induced immunosuppression on days 135, 139 and 143 post infection and measured for 149 days by bioluminescence analysis; assay type: functional, organism-based; details: time 5.0 day; in short: as §1
[18] = Thermodynamic solubility of compound in PEG400; assay type: physicochemical
[19] = tested on: Trypanosoma cruzi; experiment: Antitrypanosomal activity against bloodstream trypomastigotes form of Trypanosoma cruzi CL Brener infected in BALB/c mouse assessed as reduction of parasite in small intestine at 50 mg/kg, po qd administered for 5 days starting from day 114 post infection followed by cyclophosphamide induced …; assay type: functional, organism-based; details: time 5.0 day
[20] = tested on: Trypanosoma cruzi; experiment: Antitrypanosomal activity against Trypanosoma cruzi Y strain amastigotes infected in U2OS cells assessed as inhibition of parasite growth at 3.3 ug/ml by image-based assay relative to control
[21] = tested on: Trypanosoma cruzi; experiment: Antitrypanosomal activity against bloodstream trypomastigotes form of Trypanosoma cruzi Tulahuen strain C2C4 infected in Swiss mouse assessed as reduction in parasitemia at 50 mg/kg, po qd administered for 20 days starting from day 8 post infection and measured for 28 days by neubauer haemocytometer based microscopic analysis; assay type: functional, organism-based; details: time 20.0 day
In short: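 Female Swiss mice, 5 per group, infected i.p. with 5 x 10^4 bloodstream trypomastigotes (Tulahuen). Oral dosing once daily for 20 days from day 8 p.i., vehicle HPMC-SV with 5% DMSO. Tail blood, 3 μL diluted 1:10 in RBC lysis, counted by haemocytometer on days 8–28 p.i.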

Cytochrome P450 3A4, sequence (P08684 whole entry): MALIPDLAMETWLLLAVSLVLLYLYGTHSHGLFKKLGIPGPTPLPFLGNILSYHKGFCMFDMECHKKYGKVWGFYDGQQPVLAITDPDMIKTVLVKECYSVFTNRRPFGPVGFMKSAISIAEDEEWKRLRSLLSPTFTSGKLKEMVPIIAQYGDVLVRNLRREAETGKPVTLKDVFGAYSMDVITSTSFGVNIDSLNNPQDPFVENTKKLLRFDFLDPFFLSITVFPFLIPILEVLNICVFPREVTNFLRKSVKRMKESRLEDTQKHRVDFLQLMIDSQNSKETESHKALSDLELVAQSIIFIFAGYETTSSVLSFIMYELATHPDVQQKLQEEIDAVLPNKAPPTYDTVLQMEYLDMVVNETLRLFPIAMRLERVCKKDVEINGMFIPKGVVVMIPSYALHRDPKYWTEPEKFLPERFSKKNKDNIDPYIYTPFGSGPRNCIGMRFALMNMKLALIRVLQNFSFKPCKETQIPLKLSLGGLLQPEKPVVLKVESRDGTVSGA

| SMILES | IC50 [1] [nM] | IC90 [1] [nM] | IC50 [2] [µM] | IC50 [3] [µM] | selectivity ratio [4] | half-life at 1 h [5] [min] | solubility kinetic at 0.25 h [7] [µg/mL] | IC50 [8] [µM] | selectivity ratio [9] | IC50 [10] [nM] | IC90 [10] [nM] | %max [11] [%] | concentration at 24 h [13] [µM] | also measured |
| --- | --- | --- | --- | --- | --- | --- | --- | --- | --- | --- | --- | --- | --- | --- |
| O=[N+]([O-])c1cn2c(n1)OC[C@@H](OCC#Cc1ccc(-c3ccc(OC(F)(F)F)cc3)cn1)C2 | 320 | 990 | > 10 | > 100 | > 313 | > 250 | 0.49 (≈ 1.06 µM) | > 37 | > 51 | 730 | 1000 | 99 |  | inhibition at 0.37 µg/mL [6]: 44% |
| O=[N+]([O-])c1cn2c(n1)OC[C@@H](OCc1ccc(-c3ccc(C(F)(F)F)cc3Cl)cc1)C2 | 3700 | 8000 |  | 34 | 9.2 | > 250 | 0.48 (≈ 1.06 µM) |  |  |  |  |  | 9.1 | IC50 [12]: > 20 µM; inhibition at 10 µg/mL [14]: 94% |
| O=[N+]([O-])c1cn2c(n1)OC[C@H](Oc1ccc(OC(F)(F)F)cc1)C2 | 400 | 1000 | > 10 | > 100 | > 250 |  |  | > 73 | > 61 | 1200 | 1700 | 99 | 11 | Activity [15]: Active; Activity [16]: Active; Activity [17]: Active; solubility thermodynamic [18]: 21 mg/mL (≈ 60800 µM); Activity [19]: Active |
| CC1(COc2ccc(OC(F)(F)F)cc2)CCn2cc([N+](=O)[O-])nc2O1 (centres undefined) | 450 | 930 |  |  |  |  |  |  |  |  | 1000 | 100 |  | inhibition at 3.3 µg/mL [20]: 52%; Activity [21]: Active |
